Measured values from different studies.
Lines come from different studies, so protocols differ.
Target: Dual specificity protein kinase TTK (TTK, Homo sapiens, UniProt P33981)
One construct used (P33981 1-857): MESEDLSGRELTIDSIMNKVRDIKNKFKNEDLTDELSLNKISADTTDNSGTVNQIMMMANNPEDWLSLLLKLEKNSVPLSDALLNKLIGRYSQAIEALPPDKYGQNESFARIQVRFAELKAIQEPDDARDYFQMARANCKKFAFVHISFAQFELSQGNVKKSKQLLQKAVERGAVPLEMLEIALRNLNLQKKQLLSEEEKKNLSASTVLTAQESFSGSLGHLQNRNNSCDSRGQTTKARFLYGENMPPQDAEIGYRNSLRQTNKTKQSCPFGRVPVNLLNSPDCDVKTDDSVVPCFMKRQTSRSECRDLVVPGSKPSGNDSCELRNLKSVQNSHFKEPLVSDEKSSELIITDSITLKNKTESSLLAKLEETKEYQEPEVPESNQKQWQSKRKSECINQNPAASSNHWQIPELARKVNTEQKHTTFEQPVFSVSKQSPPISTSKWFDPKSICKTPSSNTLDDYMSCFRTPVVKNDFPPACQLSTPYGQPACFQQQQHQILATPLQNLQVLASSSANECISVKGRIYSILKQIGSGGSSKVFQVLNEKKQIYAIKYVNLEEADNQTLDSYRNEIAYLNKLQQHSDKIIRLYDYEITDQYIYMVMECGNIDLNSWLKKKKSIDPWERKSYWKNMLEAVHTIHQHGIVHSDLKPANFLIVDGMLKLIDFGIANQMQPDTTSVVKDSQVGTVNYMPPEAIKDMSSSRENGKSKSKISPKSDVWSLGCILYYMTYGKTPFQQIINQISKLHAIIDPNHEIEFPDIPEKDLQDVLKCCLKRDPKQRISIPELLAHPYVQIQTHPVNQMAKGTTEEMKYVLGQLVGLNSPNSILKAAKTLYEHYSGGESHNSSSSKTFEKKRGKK

For `N#CC1(c2ccccn2)CCN(Cc2cc(C(=O)O)c(=O)n3ccccc23)CC1`, the remaining binding was 88% (cell-free assay; competition with immobilised ligand; 1 µM).
`COc1ncccc1-c1cnn2ccc(N3CCN(C(=O)OC(C)C)CC3)nc12` gave a remaining binding of 100% (binding; competition with immobilised ligand; 1 µM).
For `Cn1cncc1[C@@](O)(COc1ccc(C#N)cc1-c1ccc(OC(F)(F)F)cc1)c1ccc(C#N)cc1`, the remaining binding was 100% (cell-free assay; competition with immobilised ligand; 1 µM).
The remaining activity of `CC(C)(C)c1cc(C=C(C#N)C#N)cc(Br)c1O` is reported as 101% (enzyme activity; inhibitor; 0.5 µM).
With `Cn1cc(-c2cc(F)cc(N3CCn4c(cc5c4CCCC5)C3=O)c2CO)cc(Nc2ccc(N3CCN(C4COC4)CC3)cn2)c1=O` the inhibition was -17% (enzyme activity; inhibitor; 0.1 µM).
With `Cc1nn(C)cc1-c1nc2c(N3CCN(Cc4ccc(Cl)cc4)CC3)c(Cl)cnc2[nH]1` the remaining binding was 100% (binding; competition with immobilised ligand; 1 µM).
For `O=c1[nH]c2ccccc2n1C1CCN(Cc2ccc(-c3[nH]c4cc5ncnc5cc4nc3-c3ccccc3)cc2)CC1`, the remaining signal was 104% (cell-free assay; 0.5 µM).
The inhibition of `Cn1cc(-c2cccc(N3CCc4c(sc5c4CC(C)(C)C5)C3=O)c2CO)cc(Nc2ccncn2)c1=O` is reported as -3% (enzyme activity; inhibitor; 1 µM).
The remaining binding of `Nc1ncc(-c2nc(N3CCOCC3)nc(N3CCOCC3)n2)c(C(F)F)n1` is reported as 84% (binding; competition with immobilised ligand; 10 µM).
